Blank lines part the entries; values can stand above or below the molecule they belong to.
Assays:
[1] = system: Tumor Cell line; test: Tested for in vitro inhibitory activity against drug concentration causing 50% cell growth inhibition in 56 human tumor cell lines derived from Ovarian cancer in test 7; log10 GI50; format: functional
Summary of the method: (§1)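 NCI 56-line human tumour panel screen. Cells were seeded in 96-well plates on day 0, mostly at 20 000 cells/well, and preincubated 24 h without drug. Drug was then added at five 10-fold dilutions for a further 48 h. Cells were fixed in situ and stained with SRB, and bound dye was read spectrophotometrically. GI50, TGI (0% growth) and LC50 (−50% growth) were taken versus control. Values are mean-graph midpoints (log10) per test.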

[2] = system: Tumor Cell line; test: Tested for in vitro inhibitory activity against drug concentration causing total cell growth inhibition in 56 human tumor cell lines derived from leukemia in test 1; log10 TGI50; format: functional; conditions: read-out: Log TGI (converted); summary of the method: as §1
[3] = system: Tumor Cell line; test: Tested for in vitro inhibitory activity against drug concentration causing 50% cell death inhibition in 56 human tumor cell lines derived from leukemia in test 1; log10 LC50; format: functional; conditions: read-out: Log LC50 (the source's name) (converted); summary of the method: as §1
[4] = system: Tumor Cell line; test: Tested for in vitro inhibitory activity against drug concentration causing 50% cell death inhibition in 56 human tumor cell lines derived from colon cancer in test 4; log10 LC50; format: functional; conditions: read-out: Log LC50 (the source's name) (converted); summary of the method: as §1
[5] = system: Tumor Cell line; test: Tested for in vitro inhibitory activity against drug concentration causing 50% cell death inhibition in 56 human tumor cell lines derived from Ovarian cancer in test 7; log10 LC50; format: functional; conditions: read-out: Log LC50 (the source's name) (converted); summary of the method: as §1
[6] = system: Tumor Cell line; test: Tested for in vitro inhibitory activity against drug concentration causing total cell growth inhibition in 56 human tumor cell lines derived from small-cell-lung cancer in test 3; log10 TGI50; format: functional; conditions: read-out: Log TGI (converted); summary of the method: as §1
[7] = organism: Homo sapiens; test: Tested for in vitro inhibitory activity against drug concentration causing 50% cell growth inhibition in 56 human tumor cell lines derived from Non-small-cell lung cancer in test 2; log10 GI50; format: functional; summary of the method: as §1
[8] = system: Tumor Cell line; test: Tested for in vitro inhibitory activity against drug concentration causing 50% cell growth inhibition in 56 human tumor cell lines derived from renal cancer in test 8; log10 GI50; format: functional; summary of the method: as §1
[9] = system: Tumor Cell line; test: Tested for in vitro inhibitory activity against drug concentration causing 50% cell growth inhibition in 56 human tumor cell lines derived from leukemia in test 1; log10 GI50; format: functional; summary of the method: as §1
[10] = system: Tumor Cell line; test: Tested for in vitro inhibitory activity against drug concentration causing 50% cell growth inhibition in 56 human tumor cell lines derived from CNS cancer in test 5; log10 GI50; format: functional; summary of the method: as §1
[11] = system: Tumor Cell line; test: Tested for in vitro inhibitory activity against drug concentration causing 50% cell death inhibition in 56 human tumor cell lines derived from leukemia in test 9; log10 LC50; format: functional; conditions: read-out: Log LC50 (the source's name) (converted); summary of the method: as §1
[12] = system: Tumor Cell line; test: Tested for in vitro inhibitory activity against drug concentration causing 50% cell death inhibition in 56 human tumor cell lines derived from small cell lung cancer in test 3; log10 LC50; format: functional; conditions: read-out: Log LC50 (the source's name) (converted); summary of the method: as §1
[13] = system: Tumor Cell line; test: Tested for in vitro inhibitory activity against drug concentration causing 50% cell growth inhibition in 56 human tumor cell lines derived from Melanoma in test 6; log10 GI50; format: functional; summary of the method: as §1
[14] = system: Tumor Cell line; test: Tested for in vitro inhibitory activity against drug concentration causing total cell growth inhibition in 56 human tumor cell lines derived from Renal cancer in test 8; log10 TGI50; format: functional; conditions: read-out: Log TGI (converted); summary of the method: as §1
[15] = system: Tumor Cell line; test: Tested for in vitro inhibitory activity against drug concentration causing 50% cell death inhibition in 56 human tumor cell lines derived from Melanoma in test 6; log10 LC50; format: functional; conditions: read-out: Log LC50 (the source's name) (converted); summary of the method: as §1
[16] = system: Tumor Cell line; test: Tested for in vitro inhibitory activity against drug concentration causing 50% cell death inhibition in 56 human tumor cell lines derived from Renal cancer in test 8; log10 LC50; format: functional; conditions: read-out: Log LC50 (the source's name) (converted); summary of the method: as §1
[17] = system: Tumor Cell line; test: Tested for in vitro inhibitory activity against drug concentration causing 50% cell death inhibition in 56 human tumor cell lines derived from Non small cell lung cancer in test 2; log10 LC50; format: functional; conditions: read-out: Log LC50 (the source's name) (converted); summary of the method: as §1
[18] = system: Tumor Cell line; test: Tested for in vitro inhibitory activity against drug concentration causing total cell growth inhibition in 56 human tumor cell lines derived from colon cancer in test 4; format: functional; conditions: read-out: Log TGI (converted); summary of the method: as §1
[19] = system: Tumor Cell line; test: Tested for in vitro inhibitory activity against drug concentration causing 50% cell death inhibition in 56 human tumor cell lines derived from CNS cancer in test 5; log10 LC50; format: functional; conditions: read-out: Log LC50 (the source's name) (converted); summary of the method: as §1
[20] = system: Tumor Cell line; test: Tested for in vitro inhibitory activity against drug concentration causing 50% cell growth inhibition in 56 human tumor cell lines derived from colon cancer in test 4; log10 GI50; format: functional; summary of the method: as §1
[21] = system: Tumor Cell line; test: Tested for in vitro inhibitory activity against drug concentration causing total cell growth inhibition in 56 human tumor cell lines derived from Non small cell lung cancer in test 2; log10 TGI50; format: functional; conditions: read-out: Log TGI (converted); summary of the method: as §1
[22] = system: Tumor Cell line; test: Tested for in vitro inhibitory activity against drug concentration causing total cell growth inhibition in 56 human tumor cell lines derived from Melanoma in test 6; log10 TGI50; format: functional; conditions: read-out: Log TGI (converted); summary of the method: as §1
[23] = system: Tumor Cell line; test: Tested for in vitro inhibitory activity against drug concentration causing 50% cell growth inhibition in 56 human tumor cell lines derived from leukemia in test 9; log10 GI50; format: functional; summary of the method: as §1
[24] = system: Tumor Cell line; test: Tested for in vitro inhibitory activity against drug concentration causing total cell growth inhibition in 56 human tumor cell lines derived from ovarian cancer in test 7; log10 TGI50; format: functional; conditions: read-out: Log TGI (converted); summary of the method: as §1
[25] = system: Tumor Cell line; test: Tested for in vitro inhibitory activity against drug concentration causing total cell growth inhibition in 56 human tumor cell lines derived from CNS cancer in test 5; log10 TGI50; format: functional; conditions: read-out: Log TGI (converted); summary of the method: as §1
[26] = system: Tumor Cell line; test: Tested for in vitro inhibitory activity against drug concentration causing 50% cell growth inhibition in 56 human tumor cell lines derived from small-cell-lung cancer in test 3; log10 GI50; format: functional; summary of the method: as §1
[27] = system: Tumor Cell line; test: Tested for in vitro inhibitory activity against drug concentration causing total cell growth inhibition in 56 human tumor cell lines derived from leukemia in test 9; log10 TGI50; format: functional; conditions: read-out: Log TGI (converted); summary of the method: as §1
[28] = system: P388; test: Tested for in vitro inhibitory activity against drug concentration causing 50% cell growth inhibition in P388/ADR cell lines; log10 GI50; format: functional, Homo sapiens; conditions: Mus musculus
Summary of the method: (§2)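 NCI screen: cells plated on day 0 (mostly 20 000 cells/well) and preincubated drug-free for 24 h. Drug then added at five 10-fold dilutions for 48 h. Cells were fixed in situ, stained with sulforhodamine B, and the solubilized bound dye read spectrophotometrically. GI50, the concentration giving 50% growth inhibition versus control, was taken from dose-response curves.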

[29] = system: Tumor Cell line; test: Tested for in vitro inhibitory activity against drug concentration causing 50% cell growth inhibition in 56 human tumor cell lines derived from leukemia; log10 GI50; format: functional; summary of the method: as §2

Structure (SMILES): COc1cc([C@@H]2c3cc4c(cc3[C@@H](Nc3ccc(F)cc3)[C@H]3COC(=O)[C@H]23)OCO4)cc(OC)c1O
GI50 [1]: 871 nM
TGI [2]: 9770 nM
CC50 [3]: 61700 nM
CC50 [4]: 1000 nM
CC50 [5]: 79400 nM
TGI [6]: 9550 nM
GI50 [7]: 813 nM
GI50 [8]: 646 nM
GI50 [9]: 1100 nM
GI50 [10]: 1350 nM
CC50 [11]: 61700 nM
CC50 [12]: 61700 nM
GI50 [13]: 661 nM
TGI [14]: 977 nM
CC50 [15]: 1000 nM
CC50 [16]: 1000 nM
CC50 [17]: 66100 nM
TGI [18]: 1000 nM
CC50 [19]: 63100 nM
GI50 [20]: 708 nM
TGI [21]: 12300 nM
TGI [22]: 977 nM
GI50 [23]: 813 nM
TGI [24]: 12000 nM
TGI [25]: 11000 nM
GI50 [26]: 1410 nM
TGI [27]: 8710 nM

GI50 [28]: 63100 nM
GI50 [29]: 83200 nM
Structure (SMILES): COc1cc([C@@H]2c3cc4c(cc3[C@@H](O[C@@H]3O[C@@H]5CO[C@@H](C)O[C@H]5[C@H](O)[C@H]3O)[C@H]3COC(=O)[C@H]23)OCO4)cc(OC)c1O [ETOPOSIDE]

Reference: ChEMBL document CHEMBL1127509, “Antitumor agents. 152. In vitro inhibitory activity of etoposide derivative NPF against human tumor cell lines and a study of its conformation by X-ray crystallography, molecular modeling, and NMR spectroscopy” (1994)
